Results from different studies.
PIK3C2B: Phosphatidylinositol 4-phosphate 3-kinase C2 domain-containing subunit beta (PIK3C2B, Homo sapiens, UniProt O00750)
PDE5A: cGMP-specific 3',5'-cyclic phosphodiesterase (PDE5A, Homo sapiens, UniProt O76074)
EHMT1: Histone-lysine N-methyltransferase EHMT1 (EHMT1, Homo sapiens, UniProt Q9H9B1)
SPHK1: Sphingosine kinase 1 (SPHK1, Homo sapiens, UniProt Q9NYA1)
ADORA2A: Adenosine receptor A2a (ADORA2A, Homo sapiens, UniProt P29274)
CNR1: Cannabinoid receptor 1 (CNR1, Homo sapiens, UniProt P21554)
PARP1: Poly [ADP-ribose] polymerase 1 (PARP1, Homo sapiens, UniProt P09874)
OPRK1: Kappa-type opioid receptor (OPRK1, Homo sapiens, UniProt P41145)

Structure (SMILES)	target	test	test system	conditions	inhibition [%]
O=C(CSc1nc2nccnc2c(=O)n1CCc1ccccc1)Nc1ccccc1	PIK3C2B	enzyme activity, inhibitor		10 µM	72
COc1ccc([C@@H]2c3[nH]c4ccccc4c3C[C@@H]3C(=O)N(C(C)(C)C)C(=O)N23)cc1OC	PDE5A	enzyme activity, inhibitor, FP		50 µM	54
Cc1cc(-c2ccc(/N=N/c3ccc4c(S(=O)(=O)O)cc(S(=O)(=O)O)c(N)c4c3O)c(C)c2)ccc1/N=N/c1ccc2c(S(=O)(=O)O)cc(S(=O)(=O)O)c(N)c2c1O	EHMT1	cell-free assay		10 µM	48
[H]/N=C(/N)N1CCC[C@H]1c1nc(-c2ccc(OCCC=CCCCC)c(C(F)(F)F)c2)no1	SPHK1	enzyme activity, inhibitor, radiometric		1 µM	4
O=C(c1ccc(Cl)cc1)N(Cc1ccccc1)C1CCCCC1	ADORA2A	cell-free assay		10 µM	9.1
COC(=O)[C@@H]1Cc2c([nH]c3ccccc23)[C@@H](c2ccc(OC)c(OC)c2)N1C(=O)CCl	PDE5A	enzyme activity, inhibitor, FP		50 µM	22
Ic1cccc2cnccc12	Sigma non-opioid intracellular receptor 1 (SIGMAR1, Homo sapiens, UniProt Q99720)	ligand displacement, radioligand		10 µM	21
Oc1ccc(CCNc2ccc3oc(-c4ccco4)nc3c2)cc1	ADORA2A	ligand displacement, radioligand		10 µM, cell membranes	15
O=C(c1ccc(F)cc1)N(Cc1ccccc1)C1CCCCC1	CNR1	cell-free assay		10 µM	18
COc1ccc(-c2nc3cc(CCN4CCCCC4)ccc3o2)cc1OC	ADORA2A	ligand displacement, radioligand		10 µM, cell membranes	10
O=C(c1ccc(-c2nc3ccccc3c(=O)[nH]2)c(F)c1)N1CCn2c(nnc2C(F)(F)F)C1	PARP1	enzyme activity, inhibitor, ELISA		1 µM	13
CCN1C(=O)[C@H]2Cc3c([nH]c4ccccc34)[C@@H](c3ccc(OC)c(OC)c3)N2C1=O	PDE5A	enzyme activity, inhibitor, FP		50 µM	78
CSCCC(NC=O)C(=O)NC(C)C(=O)O (stereo not shown)	EHMT1	cell-free assay		10 µM	0
O=C1N=C(N2CCCCN2)S/C1=C\c1ccc(F)cc1O	Endothelin-1 receptor (EDNRA, Homo sapiens, UniProt P25101)	ligand displacement, radioligand		10 µM	< 10
COc1ccc(CCc2ccc(-c3noc([C@@H]4CCCN4C(=N)N)n3)cc2C(F)(F)F)cc1	SPHK1	enzyme activity, inhibitor, radiometric		1 µM	0
CC(C)(C)N1C(=O)[C@@H]2Cc3c([nH]c4ccccc34)[C@H](c3cccnc3)N2C1=O	PDE5A	enzyme activity, inhibitor, FP		50 µM	45
[H]/N=C(\N)N1CCC[C@H]1c1nc(-c2ccc(OCC=CCCCC)c(C(F)(F)F)c2)no1	SPHK1	enzyme activity, inhibitor, radiometric		1 µM	23
C=CCN1C(=O)[C@H]2Cc3c([nH]c4ccccc34)[C@H](c3ccc(Br)s3)N2C1=O	PDE5A	enzyme activity, inhibitor, FP		10 µM	67
CCN1C(=O)[C@H]2Cc3c([nH]c4ccccc34)[C@H](c3cccnc3)N2C1=O	PDE5A	enzyme activity, inhibitor, FP		50 µM	58
O=C(O[C@@H]1Cc2c(O)cc(O)cc2O[C@@H]1c1cc(O)c(=O)c2c(O)c(O)cc([C@H]3Oc4cc(O)cc(O)c4C[C@H]3OC(=O)c3cc(O)c(O)c(O)c3)c2c1)c1cc(O)c(O)c(O)c1	EHMT1	cell-free assay		10 µM	0
COc1ccc(F)cc1C(=O)NCc1ccc(-c2nn([C@@H](C)C(F)(F)F)c(N)c2C(N)=O)cc1	Mitogen-activated protein kinase kinase kinase 3 (MAP3K3, Homo sapiens, UniProt Q99759)	target engagement in cells, inhibitor, chemoproteomics		0.1 µM	26.3
c1ccc(N2CCN(CCCc3ccc4oc(-c5ccco5)nc4c3)CC2)cc1	ADORA2A	ligand displacement, radioligand		10 µM, cell membranes	28
CCCNc1nc2ccccc2n1Cc1ccc(Cl)cc1	OPRK1	ligand displacement		10 µM	11.1

Structure (SMILES)	target	test	test system	conditions	inhibition [%]
O=c1oc2c(O)c(O)cc3c(=O)oc4c(O)c(O)cc1c4c23	EHMT1	cell-free assay		10 µM	6
COc1cc(NC(C)=O)c(Cl)cc1C(=O)Nc1nccs1	CNR1	cell-free assay		10 µM	11.8
[H]/N=C(\N)N1CCC[C@H]1c1nc(-c2ccc(OCC=Cc3ccccc3C(F)(F)F)c(C(F)(F)F)c2)no1	SPHK1	enzyme activity, inhibitor, radiometric		1 µM	0
O=C1NCCCc2ccc(F)cc21	PARP1	enzyme activity, inhibitor		10 µM	15
CCN(Cc1ccccc1C(F)(F)F)C(=O)C1CCN(S(=O)(=O)c2ccc3[nH]ncc3c2)CC1	OPRK1	ligand displacement, radioligand		10 µM	5
Oc1cccc(Nc2nc(-c3ccc(F)cc3F)cs2)c1	ADORA2A	cell-free assay		10 µM	76
O=C(O)CCCCCCCCCCCC[C@@H]1C=CCC1	EHMT1	cell-free assay		10 µM	-11
[H]/N=C(\N)N1CCC[C@H]1c1nc(-c2ccc(OCC=Cc3cccc(C(F)(F)F)c3)c(C(F)(F)F)c2)no1	SPHK1	enzyme activity, inhibitor, radiometric		1 µM	0
O=C(Nc1ccc(S(=O)(=O)N2CCC(Cl)CC2)cc1)c1ccc([N+](=O)[O-])o1	CNR1	ligand displacement, radioligand		10 µM	20
O=C1NCCCc2c(O)cccc21	PARP1	enzyme activity, inhibitor		10 µM	43
CN(C)C1CCN(CC#Cc2nn(C3CCCC3)c3nc(NCc4ccccc4)ncc23)C1 (stereo not shown)	Serine/threonine-protein kinase TBK1 (TBK1, Homo sapiens, UniProt Q9UHD2)	enzyme activity, inhibitor, FRET		1 µM	3
CCc1ccc(CCc2ccc(-c3noc([C@@H]4CCCN4C(=N)N)n3)cc2C(F)(F)F)cc1	SPHK1	enzyme activity, inhibitor, radiometric		1 µM	13
O=C(CSc1nc2nccnc2c(=O)n1CCc1ccccc1)Nc1nccs1	SPHK1	enzyme activity, inhibitor		10 µM	8
COC(=O)[C@@H]1Cc2c([nH]c3ccccc23)[C@H](c2cccnc2)N1	PDE5A	enzyme activity, inhibitor, FP		50 µM	72
CCN1CCN(Cc2ccc(NC(=O)c3ccc(C)c(/C=C/c4cnc5[nH]ccc5c4OC)c3)cc2C(F)(F)F)CC1	Serine/threonine-protein kinase A-Raf (ARAF, Homo sapiens, UniProt P10398)	target engagement in cells, inhibitor, chemoproteomics	A-375	5 µM	-23.9
CCN(CC)c1ccc(C2Nc3ccc(C(=O)c4ccccc4)cc3NC3=C2C(=O)CC(C)(C)C3)cc1 (stereo not shown)	Histamine H4 receptor (HRH4, Homo sapiens, UniProt Q9H3N8)	ligand displacement, radioligand		10 µM	12
COc1ccc(-c2nc3cc(CCN4CCN(c5ccccc5)CC4)ccc3o2)cc1OC	ADORA2A	ligand displacement, radioligand		10 µM, cell membranes	5
[H]/N=C(\N)N1CCC[C@H]1c1nc(-c2ccc(OCCC=Cc3ccc(C(F)(F)F)cc3)c(C(F)(F)F)c2)no1	SPHK1	enzyme activity, inhibitor, radiometric		1 µM	5
CC(C)CCn1c(SCC(=O)Nc2ccccc2C(F)(F)F)nc2nccnc2c1=O	PIK3C2B	enzyme activity, inhibitor		10 µM	23
O=c1c(-c2cc(O)c(O)c(O)c2)coc2cc(O)c(O)c(O)c12	EHMT1	cell-free assay		10 µM	0
COc1ccc(-n2nc(OCCCN3CCCCC3)ccc2=O)cc1	Sodium channel protein type 9 subunit alpha (SCN9A, Homo sapiens, UniProt Q15858)	ligand displacement		1 µM	32.1
Cn1cncc1C1=CN(c2ncnc3[nH]cnc23)CCS1	Interleukin-1 receptor-associated kinase-like 2 (IRAK2, Homo sapiens, UniProt O43187)	enzyme activity, inhibitor, radiometric		2 µM	85
O=C(CN1CCN(c2ccccc2)CC1)Nc1ccc2oc(-c3ccco3)nc2c1	ADORA2A	ligand displacement, radioligand		10 µM, cell membranes	12
